The list is not random: actives were taken first. Their share in the collection is about 2.1%.
APJ agonist – APJ receptor agonism. P35414. CHO-K1 APJ PathHunter beta-arrestin, luminescence; 0% DMSO wells, 100% apelin. activation, % at 20 µM. 0.11% of 330,000 active. AID 2520;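 active = activation more than six SD over the plate average, tested at 20 µM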
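system = engineered CHO-K1 APJ arrestin reporter cells | input = 1000 cells per well | timing = overnight seeding, 90 min compound at 25 °C, 1 h detection | measured by = enzyme-fragment complementation luminescence | read-out = beta-arrestin recruitment to APJ as agonist activity, luminescent signal | control set = negative DMSO alone, positive Apelin-13 at 10 nM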
m5-HT2A agonist – mouse HTR2A agonism via beta-arrestin recruitment; AID 624169; 0.66% of 360,000 active; CHO-K1 mHTR2A beta-arrestin complementation, luminescence; percent of 30 µM serotonin response; activation, % at 7.6 µM;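 active = activation above a run cutoff, the mean activation of all tested compounds plus 3 SD, cut at about 14% in these data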
CCR6 antag – antagonists of human CCR6 receptor; CHO-K1 CCR6 PathHunter beta-arrestin, luminescence, CCL20-stimulated; P51684; inhibition, % at 20 µM; AID 493098; 0.49% of 340,000 active;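 active = compounds whose inhibition of the agonist-driven luminescence signal at 20 µM reaches about 50%, limit read from the data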;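 note: cells stimulated with CCL20 at 14 nM final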
APJ antag – blocks the human apelin receptor APJ. 0.32% of 330,000 active. AID 2521. CHO-K1 APJ beta-arrestin complementation, luminescence. P35414. inhibition, % at 20 µM;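 active = inhibition above about 40% at 20 µM, limit read from the data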;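 note: cells challenged with 10 nM apelin-13 agonist together with compound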
CXCR6 inh – blocks human CXCR6 beta-arrestin recruitment; O00574; CHO-K1 PathHunter CXCR6 beta-arrestin, luminescence; inhibition, % at 20 µM; 0.36% of 360,000 active; in the data active = inhibition above about 34%, passing the limit was not always enough;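 note: antagonist mode with CXCL16 agonist at 10 nM final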
Target sequence (O00574 whole entry, looked up): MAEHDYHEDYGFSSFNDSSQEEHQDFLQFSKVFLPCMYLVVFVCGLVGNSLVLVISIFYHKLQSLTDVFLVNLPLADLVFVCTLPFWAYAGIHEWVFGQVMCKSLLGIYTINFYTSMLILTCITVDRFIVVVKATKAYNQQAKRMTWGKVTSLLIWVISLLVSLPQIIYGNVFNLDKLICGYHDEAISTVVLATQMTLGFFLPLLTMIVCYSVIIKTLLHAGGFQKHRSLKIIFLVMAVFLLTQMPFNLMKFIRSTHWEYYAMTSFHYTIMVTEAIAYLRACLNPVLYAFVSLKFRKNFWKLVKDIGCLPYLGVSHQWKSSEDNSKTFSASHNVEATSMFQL
EBI2 block – blocks human EBI2 receptor beta-arrestin signaling | 0.81% of 360,000 active | EBI2 beta-arrestin recruitment, luminescence, 7a,25-OHC stimulated | AID 651636 | P32249 | inhibition, % at 5 µM; in the data active = inhibition above about 38%;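 note: enzyme fragment complementation signal reports receptor beta-arrestin coupling in cells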
EBI2 antag conf – confirmation of human EBI2 receptor antagonists | shares compounds with EBI2 block | EBI2 beta-arrestin luminescence, 7a,25-OHC antagonism | inhibition, % at 5 µM | 29% of 2,400 active | AID 651997;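 active = inhibition of at least 50%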
EBI2 agonist – counter-screen for EBI2 antagonists: EBI2 agonist activity. EBI2-expressing cells, agonist mode, luminescence, 60 min; 0% vehicle, 100% 7α,25-dihydroxycholesterol control. 2,400 tested, under 10 active. activation, % at 5 µM. AID 652000. shares compounds with EBI2 block;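 active = activation of at least 50%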
bGal cs – beta-galactosidase inhibition counter-screen. shares compounds with EBI2 block. purified beta-galactosidase, luminescent Galacton Star, 15 min. inhibition, % at 5 µM. 1% of 2,400 active;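 active = replicate-average signal at least 3 plate SD below neutral wells, shown as high inhibition, flagging enzyme-inhibiting false positives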;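 note: higher means stronger loss of beta-gal luminescence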
Numbers stand for hits; n = inactive; x = no result shown.

SMILES | APJ agonist | m5-HT2A agonist | CCR6 antag | APJ antag | CXCR6 inh | EBI2 block | EBI2 antag conf | EBI2 agonist | bGal cs
Cc1ccc(-n2ncc3c(N4CCCC4)ncnc32)c(C)c1 | n | n | n | n | n | n | x | x | x
COc1ccc2[nH]c(S(=O)Cc3ncc(C)c(OC)c3C)nc2c1 (centres undefined) | n | n | n | n | n | n | x | x | x
CCCc1c(C(=O)N/N=C/c2c[nH]c3ccccc23)nnn1-c1nonc1N | x | n | x | x | n | 42.8 | n | n | n
Cc1ccc(S(=O)(=O)Oc2ccccc2/C=N/O)cc1 | n | n | n | n | n | n | x | x | x
CCOc1cc(/C=N/NC(=O)c2nnn(-c3nonc3N)c2C)ccc1OCc1ccc(C)cc1 | x | n | x | x | n | 54 | 51 | n | n
O=C1NC[C@H](c2ccccc2)OC(=O)[C@@H](Cc2ccc(F)cc2)CC/C=C/C[C@H]1CC(=O)N(CCO)Cc1ccccc1 | x | n | n | x | n | n | x | x | x
COc1cccc(C(=O)Nc2ccc3c(c2)C(=O)N(CC2CCCO2)C3=O)c1 (centres undefined) | n | n | n | n | n | n | x | x | x
COc1cc(C(C#N)N2N=C(c3ccccc3)CC2c2ccccc2)ccc1O (centres undefined) | n | n | n | n | n | n | x | x | x
COc1ccc(C(=O)CN2CC(C)SC2=Nc2ccc(Cl)cc2)cc1 (centres undefined) | n | n | n | n | n | 44.1 | n | n | n
COc1cccc(OC)c1C(=O)Nc1ccc2c(c1)CCCN2S(=O)(=O)c1ccc(C)cc1 | n | n | n | n | n | n | x | x | x
Clc1cccc(Oc2ncccn2)c1 | n | n | n | n | n | n | x | x | x
OC(COc1ccc(Br)cc1)CN1CCN(c2ccccc2)CC1 (centres undefined) | n | n | n | n | n | 48.4 | n | n | n
Cc1ccc(NC(=O)c2ccc(CSc3nnc(C)s3)cc2)c(C)c1 | n | n | n | n | n | n | x | x | x
O=C(/C=C/c1ccccc1Cl)NCCc1ccccc1 | n | n | n | n | n | n | x | x | x
CC(NC(=O)/C=C/c1ccc(Br)cc1)c1ccc(Cl)cc1 (centres undefined) | n | n | n | n | n | 54 | n | n | n
N#C/C(=C\c1cn(CCOc2ccccc2)c2ccccc12)C(=O)NCc1ccco1 | n | n | n | n | n | 46 | n | n | n
COc1ccc(OC)c(C2NC(=O)NC(C)=C2C(=O)OC2CCCCC2)c1 (centres undefined) | n | n | n | n | n | n | x | x | x
COc1cc([N+](=O)[O-])ccc1NC(=O)/C=C/C(=O)O | n | n | n | n | n | n | x | x | x
O=C(c1ccc(Cl)cc1)N1CCN(C(=O)C2CCCCC2)CC1 | n | n | n | n | n | 59.7 | n | n | n
Cc1ccc(C(=O)C2Oc3ccccc3C3CC(c4ccc(C)cc4)=NN23)cc1 (centres undefined) | n | n | n | n | n | n | x | x | x
COC(=O)[C@@]1(Cc2ccc(F)cc2)[C@H]2c3cc(C(=O)N4CCCC4)n(CCc4c[nH]c5ccccc45)c3C[C@H]2CN1C(=O)c1ccccc1 | x | n | x | x | n | 53 | n | n | n
CCn1c(SCC(=O)NCCc2ccc(Cl)cc2)nnc1-c1cccs1 | n | n | n | n | n | 64 | n | n | n
O=C(/C=C/c1cccc(F)c1)N1CCN(c2ccccn2)CC1 | n | n | n | n | n | 77 | 61 | n | n
O=C(/C=C/c1ccccc1)N1CCN(Cc2nc3ccccc3c(=O)[nH]2)CC1 | n | n | n | n | n | 72.2 | 75.0 | n | n
Cc1cc(=O)oc2c3c(cc(OCC(=O)NCCCn4ccnc4)c12)OC(C)(C)CC3 | n | n | n | n | n | n | x | x | x
SMILES | APJ agonist | m5-HT2A agonist | CCR6 antag | APJ antag | CXCR6 inh | EBI2 block | EBI2 antag conf | EBI2 agonist | bGal cs
CCOc1ccc(-c2cn(-c3ccc(OC)cc3)c(SC)n2)cc1 | n | n | n | n | n | 65.4 | n | n | n
O=C(/C=C/c1ccccc1)N1CCN(c2ccccn2)CC1 | n | n | n | n | n | 88 | 74 | n | n
CC(Oc1ccc2oc3ccccc3c2c1)C(=O)NC12CC3CC(CC(C3)C1)C2 (centres undefined) | n | n | n | n | n | 53.7 | n | n | n
CCOC(=O)c1c(NC(=O)CN2CCCc3ccccc32)sc(C)c1C | n | n | n | n | n | n | x | x | x
CC(C)C[C@H]1CNC(=S)N1C[C@H]1CCCN1C[C@H](CC(C)C)N1C[C@H](Cc2ccc(O)cc2)N(CC2CCCCCC2)C1=S | x | n | x | x | n | 60 | n | n | n
Cc1cc(C)c2oc(C(=O)N3CCN(Cc4ccccc4)CC3)cc(=O)c2c1 | n | n | n | n | n | 58 | n | n | n
O=C(CSc1nnc(Cc2ccccc2)o1)N1CCCc2ccccc21 | n | n | n | n | n | n | x | x | x
Cc1nn(-c2ccccc2)c(Oc2ccc(F)cc2)c1/C=N/n1cnnc1 | n | n | n | n | n | n | x | x | x
CNC(=S)N1N=C(c2ccc(Br)cc2)CC1c1ccc(OC)cc1 (centres undefined) | n | n | n | n | n | 88.0 | 86.7 | n | n
CCOc1cccc2sc(N3CCN(C(=O)c4ccc5ncsc5c4)CC3)nc12 | n | n | n | n | n | 45 | n | n | n
CCOc1cccc2cc(C(C)=O)oc12 | n | n | n | n | n | n | x | x | x
Cc1ccc(OCCNC(=O)c2ccc(C)cc2)cc1 | n | n | n | n | n | 40 | n | n | n
COc1ccccc1NC(=O)/C(=C/c1ccncc1)NC(=O)c1ccccc1 | n | n | n | n | n | n | x | x | x
C=CCNC(=O)/C(C#N)=C/c1ccc(OS(=O)(=O)c2ccc(C)cc2)c(OC)c1 | x | n | n | x | n | 52 | 76 | n | n
CC(C)N(C)c1ncnc2c1ncn2[C@H]1CN(Cc2ccc(-c3ccccc3)cc2)C[C@@H](CO)O1 | x | n | x | x | n | 57.0 | n | n | n
O=C(CN1C(=O)NC2(CCCC2)C1=O)Nc1nc(-c2ccc(F)cc2)cs1 | n | n | n | n | n | n | x | x | x
C[C@H](CO)N1C[C@H](C)[C@@H](CN(C)C(=O)Nc2ccccc2)Oc2ccc(NC(=O)CCN3CCOCC3)cc2C1=O | n | n | n | n | n | n | x | x | x
Cc1c(C(=O)Oc2cccc3ccccc23)cnn1-c1ccccc1 | n | n | n | n | n | 31 | n | n | n
COc1cc(/C=N/NC(=O)COc2cccc(F)c2)ccc1OS(=O)(=O)c1ccc(C)cc1 | n | n | n | n | n | n | x | x | x
O=C(NC(c1ccc(F)cc1)c1ccc2ccccc2n1)C1CCN(CCOc2ccc(Cl)cc2)CC1 (centres undefined) | x | n | x | x | n | 73 | 51 | n | n
